Screening data as filed in PubChem.
NR1D1 modulator: modulates human Rev-erb alpha binding to DNA | actives 0.79% (n = 370,000) | activity, % at 10 µM | Rev-erbα–FITC-DNA binding, fluorescence polarization, 90 min;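 active = activity above about 14%, limit read from the data; passing the limit was not always enough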;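 also: 0% = DMSO wells with 35 nM protein and 100% = DMSO wells with 750 nM protein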
Target sequence (P20393 whole entry, looked up): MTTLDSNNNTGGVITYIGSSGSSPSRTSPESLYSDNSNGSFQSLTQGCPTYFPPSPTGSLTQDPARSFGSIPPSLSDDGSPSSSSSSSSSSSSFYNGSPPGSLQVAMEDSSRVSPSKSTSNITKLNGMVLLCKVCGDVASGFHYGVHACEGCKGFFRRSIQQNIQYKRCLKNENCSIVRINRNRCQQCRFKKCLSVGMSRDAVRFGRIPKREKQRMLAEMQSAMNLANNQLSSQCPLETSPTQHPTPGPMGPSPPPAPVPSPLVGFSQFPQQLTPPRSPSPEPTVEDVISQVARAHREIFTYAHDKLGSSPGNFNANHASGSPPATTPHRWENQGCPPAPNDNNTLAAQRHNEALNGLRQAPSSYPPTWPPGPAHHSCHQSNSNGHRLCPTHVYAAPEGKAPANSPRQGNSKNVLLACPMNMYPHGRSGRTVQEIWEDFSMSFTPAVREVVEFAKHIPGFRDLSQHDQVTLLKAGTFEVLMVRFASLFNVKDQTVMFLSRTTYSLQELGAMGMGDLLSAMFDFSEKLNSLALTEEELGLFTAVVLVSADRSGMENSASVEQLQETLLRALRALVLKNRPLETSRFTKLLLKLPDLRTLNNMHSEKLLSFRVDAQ
rCAG RNA binder: r(CAG) repeat RNA binding. TO-PRO-1 dye displacement fluorescence. inhibition, % at 3 µM. actives 1.3% (n = 370,000);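 active = inhibition above the plate cutoff, the mean of all test compounds on that plate plus 3 SD, cut at about 35% in these data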;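 also: 0% = DMSO alone and 100% = 100 µM mitoxantrone as full dye displacement; higher means more dye released from RNA so lower well fluorescence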
NR2E3 ag-1: human photoreceptor-specific nuclear receptor agonism. Q9Y5X4. CHO-S Gal4-NCOR/VP16-NR2E3 two-hybrid, luciferase. inhibition of corepressor binding, % at 3.98 µM. actives 0.35% (n = 360,000);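 active = inhibition above the mean of all tested compounds plus 3 SD, cut at about 70% in these data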;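 also: 0% = DMSO with NR2E3 transfected cells and 100% = cells lacking NR2E3 construct; higher means lower luciferase signal from less NR2E3 corepressor binding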
PG9 binder: small molecules binding HIV-1 gp120 antibody PG9. TR-FRET gp120-PG9 antibody binding. actives 0.43% (n = 360,000). inhibition, % at 6.7 µM; in the data active = inhibition above about 8.5%
NR2E3 ag-2: activates human photoreceptor nuclear receptor NR2E3 | Q9Y5X4 | GST-NR2E3/biotin-RetCOR TR-FRET, 1536-well | inhibition of corepressor binding, % at 4.78 µM | actives 0.12% (n = 320,000);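 active = percent inhibition above the cutoff of mean plus 3 SD of all tested compounds, set per screening campaign, cut at about 20% in these data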;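 also: 0% = DMSO wells and 100% = biotin wells as full block of FRET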
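Material: NR2E3–RetCOR corepressor complex / Amount: 1.35 nM GST-NR2E3 / Medium: Tris pH 7.5 / Compound: single nominal compound dose of 4.8 µM / Incubation: 5 h at 4 °C / Technique: TR-FRET, Eu(K)-anti-GST donor, streptavidin-D2 acceptor, ex 340, em 617/671 nm / Read-out basis: percent loss of FRET ratio relative to control wells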
rCAG bind conf: r(CAG) RNA repeat binding, confirmation. shares compounds with rCAG RNA binder. TO-PRO-1 dye displacement fluorescence. inhibition, % at 3 µM. actives 70% (n = 4,300). AID 652065;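 active = inhibition above a per-plate cutoff, the mean inhibition of sample wells plus 3 SD, cut at about 35% in these data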;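 also: loss of TO-PRO-1 fluorescence as compound displaces dye from 1x1 AA loop RNA; 0% = DMSO only wells and 100% = 100 µM mitoxantrone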
DNA CAG counter: DNA CAG dye complex inhibition counter-screen. shares compounds with rCAG RNA binder. d(CAG) DNA oligo TO-PRO-1 dye displacement, fluorescence. inhibition, % at 3 µM. actives 94% (n = 4,300). AID 652068;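 active = inhibition above its plate's cutoff, the mean test-well inhibition plus 3 SD, cut at about 4.8% in these data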;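 also: 0% = DNA dye mix with DMSO and 100% = 100 µM mitoxantrone; hits displace the dye from DNA and so lower well fluorescence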
DNA CAG DR: DNA CAG dye complex inhibition, dose response counter-screen; shares compounds with rCAG RNA binder; DNA CAG/GTC duplex TO-PRO-1 dye displacement fluorescence; IC50, µM; actives 20% (n = 250); AID 686960; in the data active = IC50 below about 10 µM
Numbers without * were called inactive; . = not tested or not shown. Shown are actives, neighbours in structure and some others; about 2.6% of the full set was active somewhere.

SMILES | NR1D1 modulator | rCAG RNA binder | NR2E3 ag-1 | PG9 binder | NR2E3 ag-2 | rCAG bind conf | DNA CAG counter | others
COc1cc(/C=C2\SC(=S)N(NC(=O)c3ccccc3O)C2=O)ccc1O | 6 | 55* | -19 | -4 | 3 | 34 | 13*
Cc1cccc(C(=O)OCC(=O)NC(=O)c2ccccc2)c1O | -2 | -1 | 8 | 1 | -3 | . | .
O=C(CSc1nc2ccccc2s1)NNC(=S)Nc1ccc(Cl)cc1 | 5 | 58* | -8 | -3 | -1 | 69* | 30*
O=C(Nc1ccc(Cl)cc1C(=O)O)c1ccc2c(c1)C(=O)N(Cc1ccco1)C2=O | -4 | 86* | -17 | 1 | 0 | 88* | 75*
C=CCN=c1scc(-c2ccco2)n1/N=C/c1ccc(O)c(O)c1O | -19 | 44* | -57 | -2 | 2 | 59* | 29*
O=C(O)COc1ccccc1/C=N/NC(=O)CSc1nc2ccccc2n1Cc1ccccc1 | 0 | 45* | 15 | 0 | 0 | 55* | 16*
C(=C\c1ccccc1)/CSc1nnc(Cc2cccs2)n1-c1ccccc1 | 1 | 1 | . | . | . | . | .
Cc1cc(NC(=O)CSc2nc(-c3cccnc3)ccc2C#N)no1 | -1 | 0 | 2 | -1 | -1 | . | .
Cc1ccc(-n2c(=S)sc3c(=O)n(-c4ccccc4F)c(SCC(=O)O)nc32)cc1C | -1 | 47* | 6 | 0 | -2 | 46* | 13*
CSc1ccccc1NC(=O)C1(C)CCN1C(=O)CCC1CCCC1 (stereo not given) | 2 | -1 | -34 | -2 | . | . | .
Cc1onc(-c2ccccc2)c1C(=O)NC(=S)NNC(=O)c1cc(-c2ccc(F)cc2)n[nH]1 | -15 | 68* | -19 | -1 | 2 | 71* | 31* | DNA CAG DR=>30
CCOC(=O)c1cc(-c2ccc(F)cc2)nc2c1c(=O)[nH]c(=O)n2Cc1ccccc1 | -9 | 2 | 10 | 0 | 2 | . | .
CCc1nnc(NS(=O)(=O)c2ccc(N=Cc3c(C)[nH]n(-c4ccc(C)c(C)c4)c3=O)cc2)s1 | -5 | 55* | -20 | 1 | -1 | 85* | 57*
COc1ccc(S(=O)(=O)N2CCCCC2)cc1NC(=O)c1[nH]c(C)c(C(C)=O)c1C | 3 | -9 | -11 | 1 | . | . | .
CCOC(=O)c1sc(NC(=O)Nc2ccc(F)cc2)nc1C | 0 | 47* | -121 | 1 | -3 | 34 | 23*
CCc1nnc(NS(=O)(=O)c2ccc(NC(=O)CCC(=O)O)cc2)s1 | 0 | -2 | 11 | -2 | 0 | . | .
COc1ccc(NC(=O)COC(=O)CNC(=O)COc2ccccc2)cc1OC | -4 | -7 | -11 | 2 | . | . | .
CC1=NN(C(N)=S)C(=O)C1N=Nc1c(Br)cc(Br)cc1Br (stereo not given) | -3 | 46* | -48 | 0 | -3 | 43* | 13* | DNA CAG DR=>30
CCc1nnc(NS(=O)(=O)c2ccc(N/C=C\C(=O)c3ccc(F)cc3)cc2)s1 | -4 | 48* | -37 | 2 | 1 | 61* | 23*
Clc1cccc(-c2ccc(/C=N/n3cnnc3)o2)c1 | 4 | -1 | -6 | -2 | -3 | . | .
Cc1ccc(S(=O)(=O)N2CCN(C(=O)c3ccc4c(c3)OCO4)CC2)cc1 | 4 | -2 | -17 | 0 | 3 | . | .
Cc1nc2ccc(N=NC3=C(O)CC(C)(C)CC3=O)cc2s1 | -1 | 3 | -61 | -5 | -2 | . | .
CCCCN1CC(COCc2ccccc2)Oc2cccc(Sc3ccc(OC)c(OC)c3)c2S1(=O)=O (stereo not given) | 0 | 10 | . | -1 | . | . | .
Cc1ccc(S(=O)(=O)Oc2ccccc2/C=C2\SC(=O)NC2=O)cc1 | -4 | 42* | -8 | -1 | 8 | 30 | 7.4*
COCCCNC(=O)C[C@@H]1C[C@@]2(C(=O)OC)CCCCC=C2N(CCC2=CCCCC2)C1=O | -2 | 1 | -15 | 0 | . | . | .
